Measurements published in ChEMBL document CHEMBL4706701, “Synthesis and biological activity of selenopsammaplin A and its analogues as antitumor agents with DOT1L inhibitory activity” (Bioorg Med Chem, 2021).
Calls of active or inactive are those of the source. No cut-off for these calls is given here.

Experiments:
MDA-MB-231 = assay: Antitumor activity against human MDA-MB-231 cells xenografted in BALB/c nu mouse assessed as reduction in tumor weight at 5 to 15 mg/kg, ip administered thrice per week for 38 days measured 1 week post last dose; type: functional, organism-based; details: dose 5-15 mg/kg, time 45.0 day
Summary of the method: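 Female BALB/c-nu mice (5–6 wk) given 1 × 10⁷ luciferase-expressing MDA-MB-231 cells in 50:50 DMEM/Matrigel into the fourth fat pad; randomized after 10 days (six per group). Dosed ip in EtOH/Cremophor/saline (5:5:90) three times weekly for 38 days. Tumor L, W, H measured by caliper, volume = LWH/2; body weight weekly; tumors excised and weighed at termination.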

[1] = Toxicity in human MDA-MB-231 cells xenografted BALB/c nu mouse at 5 to 15 mg/kg, ip administered thrice per week for 38 days; type: organism-based; details: in vivo, 912 h, dose 5-15 mg/kg, time 38 day
Summary of the method: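 Female BALB/c-nu mice, 5–6 weeks old, received 1 × 10⁷ luciferase-expressing MDA-MB-231 cells in 50:50 DMEM/Matrigel into the fourth fat pad. At day 10, mice were randomized into groups of six. Dosing was i.p. three times weekly for 38 days, in vehicle EtOH/Cremophor/saline 5:5:90. Body weight was recorded weekly, and toxicity was judged by lethality and weight loss.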

**Q.** Which Activity (MDA-MB-231) does the source give for `O=C(NCC[Se][Se]CCNC(=O)/C(Cc1ccccc1)=N/O)/C(Cc1ccccc1)=N/O` here?
**A.** The Activity was “Active”.

**Q.** And the Activity [1]?
**A.** Its Activity is “Non-Toxic”.
